Experimental findings from ChEMBL document CHEMBL1129389, “Mechanism-based design of parasite-targeted artemisinin derivatives: synthesis and antimalarial activity of benzylamino and alkylamino ether analogues of artemisinin” (J Med Chem, 1996) are described below.

For assay [1], the system named is Plasmodium falciparum. The assay is described as follows: Antimalarial activity against Plasmodium falciparum K1. The format is functional, organism-based. In outline: (§1)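 Parasites kept in continuous culture in human erythrocytes (2–5%) in RPMI 1640 with 25 mM HEPES, 32 mM NaHCO3 and 10% human serum, gassed 3% O2/4% CO2/93% N2. 48 h assay: 1% initial parasitemia, 5% hematocrit, ethanol stocks (final <1% ethanol); [3H]hypoxanthine added after 24 h at 37 °C, counted after further 24 h. IC50 by probit interpolation; triplicate.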

The test system of assay [2] is Plasmodium falciparum. The assay is described as follows: Antimalarial activity against Plasmodium falciparum HB3. The format is functional, organism-based. The gist of the method:
as §1

For orientation: IC50 means the concentration at which inhibition is half-maximal.

Turning to `CNCCO[C@H]1OC2O[C@@]3(C)CC[C@H]4[C@H](C)CCC([C@H]1C)[C@@]24OO3` (stereo partly specified), the figures for the IC50 in assay [1] and in assay [2] were 2.4 nM and 2.7 nM, respectively.

On to `C[C@@H]1CCC2[C@@H](C)[C@@H](OCc3ccc(CN4CCCC4)cc3)OC3O[C@@]4(C)CC[C@@H]1[C@]32OO4` (stereo partly specified), for which the IC50 in assay [1] and in assay [2] was 2.3 nM each time.

As for `CCN(CC)Cc1ccc(CO[C@H]2OC3O[C@@]4(C)CC[C@H]5[C@H](C)CCC([C@H]2C)[C@@]35OO4)cc1` (stereo partly specified), the IC50 in assay [1] was 1.4 nM; in assay [2], 3.1 nM.

Regarding `C[C@@H]1CCC2[C@@H](C)[C@@H](OCc3ccc(CO)cc3)OC3O[C@@]4(C)CC[C@@H]1[C@]32OO4` (stereo partly specified), the IC50 amounted to 4.4 nM in assay [1] and 4.2 nM in assay [2].

For `C[C@@H]1CCC2[C@@H](C)[C@@H](OCc3ccc(CN4CCOCC4)cc3)OC3O[C@@]4(C)CC[C@@H]1[C@]32OO4` (stereo partly specified), the IC50 in assay [1] turned out to be 35 nM; in assay [2] it was 50 nM.

In the case of `C[C@@H]1CCC2[C@@H](C)[C@@H](OCc3ccc(CN4CCCCC4)cc3)OC3O[C@@]4(C)CC[C@@H]1[C@]32OO4` (stereo partly specified), the IC50 in assay [1] came to 9.8 nM; in assay [2], 12.2 nM.

Turning to `C[C@@H]1CC[C@H]2[C@@H](C)C(=O)O[C@@H]3O[C@@]4(C)CC[C@@H]1[C@]32OO4` [ARTEMISININ], the results for the 50% inhibitory concentration (IC50) in assay [1] and in assay [2] were 6.4 nM and 7.3 nM, respectively.

`CCNCCO[C@H]1OC2O[C@@]3(C)CC[C@H]4[C@H](C)CCC([C@H]1C)[C@@]24OO3` (stereo partly specified): the half-inhibitory concentration (IC50) in assay [1] and in assay [2] was 4.1 nM throughout.
